pIC50: −log10 of the molar value.
Key:
[1] = system: HBV replication in HepDES19 cells; assay: Mapping of the HBV replication step inhibited, in HepDES19 cells; format: cell-based, Hepatitis B virus; conditions: HepDES19, 6 days, ETV 1 μM, Bay 41–4109 2 μM; for encapsidated pgRNA / capsids: ENAN-34017 5 μM, 61 5 μM; for encapsidated pgRNA: Northern blot; for capsids: particle gel assay; for intracellular core protein level: Western blot
Procedure, shortened: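 HepDES19 cells were kept with tetracycline to block pgRNA transcription (negative control) or without it to induce pgRNA and HBV DNA replication. From 24 h after tet removal, cells got DMSO, test compound (5 μM) or a type II CpAM reference (5 μM) for 6 days. Intracellular core protein was detected by Western blot with an antibody to Cp C-terminal 14 residues; β-actin was the loading control.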

[2] = system: HBV replication; conditions: immortalized mouse hepatocyte line AML12HBV10; cited from earlier work
[3] = system: HBV replication; conditions: human hepatoma cell line HepDES19; cited from earlier work
[4] = Metabolic stability in mouse liver microsomes; format: in vitro ADME; conditions: Half-life T1/2, mouse liver microsomes
[5] = system: HBV replication; assay: Anti-HBV activity, dot blot hybridization assay in AML12HBV10 cells; format: cell-based, Hepatitis B virus
[6] = system: CYP enzymes; assay: in vitro; format: in vitro ADME; conditions: human, 10 μM
[7] = system: CYP enzymes (one unnamed isoform of a panel of 9); assay: in vitro; format: in vitro ADME
[8] = Mouse PK study, IV and PO; set-up: species or system mice; conditions: in vivo, 3 mg/kg

For `COC(=O)C1=C(C)NC(c2ncc(F)cc2F)=N[C@H]1c1ccc(F)cc1Cl` [Bay 41–4109], the “encapsidated pgRNA” value [1] was “prevented”, the capsids [1] was “completely abolished capsid formation” and the “intracellular core protein level” value [1] was “induced the degradation of core protein”.
For `O=C(Nc1ccc(F)c(Cl)c1)c1cccc2c1OCCO2` [Compound 10], the “EC50 in AML12HBV10” value [2] is listed as “sub-micromolar”, the “EC50 in HepDES19” value [3] is listed as “sub-micromolar” and the half-life [4] is listed as less than 10 min.
In the case of `O=C(Nc1ccc(N2CCOCC2)c(Cl)c1)c1cccc2c1OCCO2` [Compound 17], the “anti-HBV activity (in words)” value [5] was “loss of anti-HBV activity”.
For `O=C(Nc1ccc(O)c(Cl)c1)c1cccc2c1OCCO2` [Compound 20], the “anti-HBV activity (in words)” value [5] was “not active”.
For `O=C(NC1CC(F)(F)C1)c1cccc2c1OCCO2` [Compound 21], the “anti-HBV activity (in words)” value [5] was “lost activity”.
With `O=C(Nc1cc(F)c(F)c(F)c1)c1cccc2c1OCCO2` [Compound 29] the “anti-HBV activity (in words)” value [5] was “submicromolar”.
With `O=C(Nc1ccc(F)c(Cl)c1)c1cccc2c1OCCC2` [Compound 33] the “activity loss compared to 10” value [5] was “about 4 fold”.
With `O=C(Nc1ccc(F)c(Cl)c1)c1cccc2nccnc12` [Compound 34] the “activity loss compared to 10” value [5] was greater than 10 fold.
In the case of `O=C(Nc1ccc(F)c(Cl)c1)c1cccc2c1OC(F)(F)O2` [Compound 37], the “potency increase compared to 10” value [5] was 2 fold.
With `O=C1CCN(C(=O)Nc2ccc(F)c(Cl)c2)C2CCCCC12` (stereo not drawn) [Compound 61, cis-N-(3-chloro-4-fluorophenyl)-4-oxooctahydroquinoline-1(2H)-carboxamide] the “encapsidated pgRNA” value [1] was “reduced the amounts of encapsidated pgRNA”, the capsids [1] was “induced the accumulation of capsids with faster electrophoresis mobility” and the “CYP (#/9 of isoforms, > 50% of inhibition at 10 μM)” value [6] was 1. For the same compound, the pIC50 [7] was greater than 5.00 and the clearance [8] was 25.5 mL/min/kg.
In the case of `Cc1cc(NC(=O)N2CCC(=O)[C@H]3CCCC[C@H]32)ccc1F` [Compound 70], the “anti-HBV activity (in words)” value [5] was “submicromolar”.
With `O=C1CCN(C(=O)Nc2ccc(F)c(C(F)F)c2)[C@@H]2CCCC[C@H]12` [Compound 71] the “anti-HBV activity (in words)” value [5] was “submicromolar”.
For `O=C1CCN(C(=O)Nc2cccc(Cl)c2)[C@@H]2CCCC[C@H]12` [Compound 74], the “anti-HBV activity (in words)” value [5] was “submicromolar”.
For `C[C@@H](NS(=O)(=O)c1ccc(F)c(C(=O)Nc2ccc(F)c(F)c2)c1)C1CC1` [ENAN-34017], the “encapsidated pgRNA” value [1] was “reduced the amounts of encapsidated pgRNA” and the capsids [1] was “induced the accumulation of capsids with faster electrophoresis mobility”.
For `C=C1[C@H](CO)[C@@H](O)C[C@@H]1n1cnc2c(=O)[nH]c(N)nc21.O` [Entecavir], the “encapsidated pgRNA” value [1] was “accumulation of encapsidated pgRNA”, the capsids [1] was “did not alter” and the “intracellular core protein level” value [1] was “did not alter”.

— article PMC8792325 (Bioorganic & medicinal chemistry letters, 2021)
